For test [1], the system named is Neuronal progenitor cell. The experiment in a line: Induction of neuronal differentiation in mouse neuronal progenitor cells assessed as expression of Gfap at 1 uM treated for every second day for 4 days by immunofluorescence staining method. Type of test: functional. An outline of the steps: (§1)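 Neural stem/progenitor cells dissociated from embryonic day 14 mouse cerebrum. Cultured 24 h after seeding, then given 1 μM analogue every second day for 4 days. Immunofluorescence with Map2 (neurons, red) and Gfap (astrocytes, green), nuclei counterstained with DAPI. Imaged by confocal laser microscopy; the legend states staining after 48 h.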

Test [2] relates to Neuronal progenitor cell. The experiment in a line: Induction of neuronal differentiation in mouse neuronal progenitor cells assessed as expression of Map2 at 1 uM treated for every second day for 4 days by immunofluorescence staining method. Type of test: functional. An outline of the steps: as §1
Test [3] in a line: Induction of neuronal differentiation in mouse neuronal progenitor cells assessed as expression of Map2 at 1 uM treated for every second day for 4 days by real-time PCR method relative to control.
Test [4] has as its system Neuronal progenitor cell. The experiment in a line: Induction of neuronal differentiation in mouse neuronal progenitor cells assessed as relative ratio of expression of Map2/Gfap mRNA at 1 uM treated for every second day for 4 days by RT-PCR analysis. Type of test: functional. The gist of the method: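 E14 mouse cerebral progenitor cells, cultured 24 h, then treated with 1.0 × 10−6 M compound or ethanol for 4 days. mRNA extracted; Map2, Gfap and β-actin levels quantitated by real-time PCR, and the Map2/Gfap ratio calculated. Means of three independent experiments ± SD. Dunnett's t-test versus EtOH.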

The values that follow come from ChEMBL document CHEMBL3603816, “Synthetic Small Molecules Derived from Natural Vitamin K Homologues that Induce Selective Neuronal Differentiation of Neuronal Progenitor Cells” (2015).

Activity calls are given as the source filed them. The calls are words filed in the database; no cut-off is given here.

In the case of `C/C(=C\CO)CC/C=C(\C)CC/C=C(\C)Cc1cccc2ccccc12`, in test [1], the outcome was inactive. For the same compound, the outcome in test [2] was Active.

As to `CC1=C(C/C=C(\C)CC/C=C(\C)CC/C=C(\C)Cc2cccc3ccccc23)C(=O)c2ccccc2C1=O`, in test [1], the outcome was inactive. The “fold change (FC)” value in test [3] is 1.5. The outcome in test [2] was Active.

As to `CC1=C(C/C=C(\C)CC/C=C(\C)CC/C=C(\C)Cc2ccccc2)C(=O)c2ccccc2C1=O`, the outcome in test [1] was inactive. Besides, in test [3], the “fold change (FC)” value worked out at 1.5. In addition, the result in test [2] was Active.

Turning to `C/C(=C\CO)CC/C=C(\C)CC/C=C(\C)Cc1ccc2ccccc2c1`, in test [1], the outcome was inactive. Also, the result in test [2] was Active.

As for `CC1=C(C/C=C(\C)CC/C=C(\C)Cc2ccccc2)C(=O)c2ccccc2C1=O`, the outcome in test [1] was inactive. In addition, the “fold change (FC)” value in test [3] turned out to be 1.5. Also, the outcome in test [2] was Active.

`CC1=C(C/C=C(\C)CC/C=C(\C)Cc2cccc(C)c2)C(=O)c2ccccc2C1=O`: the outcome in test [1] was inactive. Moreover, the “fold change (FC)” value in test [3] is on record as 1.5. In addition, the result in test [2] was Active.

On to `CC1=C(C/C=C(\C)CC/C=C(\C)CC/C=C(\C)Cc2ccc(-c3ccccc3)cc2)C(=O)c2ccccc2C1=O`, for which, in test [1], the outcome was inactive. Also, in test [3], the “fold change (FC)” value is reported as 1.5. In addition, in test [2], the result was Active.

For `CC1=C(C/C=C(\C)CC/C=C(\C)Cc2ccc3ccccc3c2)C(=O)c2ccccc2C1=O`, the outcome in test [1] and in test [2] was inactive. For the same compound, the “fold change (FC)” value in test [3] is 1.5.

With `C/C(=C\CO)CC/C=C(\C)Cc1cccc2ccccc12`, the result in test [1] was inactive. Besides, the result in test [2] was Active.

As for `C/C(=C\CO)CC/C=C(\C)CC/C=C(\C)Cc1ccccc1`, in test [1], the outcome was inactive. Further, in test [2], the outcome was Active.

Take `CC(C)=CCC/C(C)=C/CC1=C(C)C(=O)c2ccccc2C1=O`: the outcome in test [4] was Active.

Consider `C/C(=C\CO)CC/C=C(\C)Cc1ccc(-c2ccccc2)cc1`, for which the outcome in test [1] was inactive. Besides, the outcome in test [2] was Active.

As to `CC1=C(C/C=C(\C)CC/C=C(\C)CC/C=C(\C)Cc2cccc(C)c2)C(=O)c2ccccc2C1=O`, the result in test [1] was inactive. In addition, the “fold change (FC)” value in test [3] was found to be 1.5. The result in test [2] and in test [4] was Active.

For `C/C(=C\CO)CC/C=C(\C)Cc1ccc2ccccc2c1`, the result in test [1] was inactive. In addition, the outcome in test [2] was Active.

As for `C/C(=C\CO)CC/C=C(\C)CC/C=C(\C)Cc1cccc(C)c1`, in test [1], the result was inactive. Moreover, the result in test [2] was Active.

For `CC1=C(C/C=C(\C)CC/C=C(\C)CC/C=C(\C)Cc2ccc3ccccc3c2)C(=O)c2ccccc2C1=O`, the result in test [1] was inactive. The “fold change (FC)” value in test [3] is on record as 1.5. In addition, the result in test [2] was Active.

Take `C/C(=C\CO)CC/C=C(\C)CC/C=C(\C)Cc1ccc(-c2ccccc2)cc1`: the result in test [1] was inactive. Besides, the outcome in test [2] was Active.

For the compound `C/C(=C\CO)CC/C=C(\C)Cc1cccc(C)c1`, in test [1], the outcome was inactive. For the same compound, in test [2], the outcome was Active.

`CC1=C(C/C=C(\C)CC/C=C(\C)Cc2ccc(-c3ccccc3)cc2)C(=O)c2ccccc2C1=O`: the result in test [1] was inactive. Further, in test [3], the “fold change (FC)” value was found to be 1.5. Moreover, in test [2], the outcome was Active.

Regarding `CC1=C(C/C=C(\C)CC/C=C(\C)Cc2cccc3ccccc23)C(=O)c2ccccc2C1=O`, the result in test [1] was inactive. Moreover, the “fold change (FC)” value in test [3] came out at 1.5. In addition, the outcome in test [2] was Active.

Regarding `C/C(=C\CO)CC/C=C(\C)Cc1ccccc1`, in test [1], the outcome was inactive. The outcome in test [2] was Active.

Regarding `CC(C)=CCC/C(C)=C/CC/C(C)=C/CC1=C(C)C(=O)c2ccccc2C1=O`, the outcome in test [4] was Active.
